Reference: ChEMBL document CHEMBL3526119, “Effect of the CYP2C8 genotype on the pharmacokinetics and pharmacodynamics of repaglinide” (Drug Metab Dispos, 2011)

Tests used:
Type in all cases: ADME, organism-based
[1] = Terminal half life in healthy white human at 2 mg, po; settings: in vivo, read-out: beta t1/2 (converted)
How it was run: (§1)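 Single oral 2 mg dose; plasma sampled pre-dose and from 0:15 to 24 h post-dose (15 samples). Repaglinide measured by LC-MS/MS with diclofenac internal standard; calibration 0.098–79.139 µg/L. Noncompartmental analysis; AUC by linear/log-linear trapezoidal rule extrapolated to infinity. Reported as mean with 95% CI for all subjects and for each CYP2C8*3 genotype group.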

[2] = AUC (0 to infinity) in healthy white human with SLCO1B1 521TT/CYP2C8*1/*1 combined genotype at 2 mg, po; parameters: dose 2 mg, route oral, time infinity; settings: plasma
How it was run: (§2)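 Healthy Caucasians genotyped for CYP2C8*3 and SLCO1B1 521T>C were given a single oral 2 mg dose of repaglinide, and alcohol, caffeine and grapefruit were withheld. Plasma was sampled before dosing and at 15 times from 0.25 to 24 h. Drug was measured by LC-MS/MS against diclofenac internal standard, linear 0.098–79.139 µg/L. Noncompartmental analysis: Cmax taken as observed; AUC by linear/log-linear trapezoidal rule extrapolated to infinity.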

[3] = AUC (0 to infinity) in healthy white human with CYP2C8*3/*3 genotype at 2 mg, po; parameters: dose 2 mg, route oral, time infinity; settings: plasma; how it was run: as §2
[4] = system: Homo sapiens; assay: Mean change in insulin concentration in healthy white human plasma with CYP2C8*3/*3 genotype at 2 mg, po up to 6 hrs; settings: in vivo
How it was run: (§3)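 Healthy Caucasians got a single 2 mg oral dose and were genotyped for CYP2C8*3 and SLCO1B1 521T>C. Plasma insulin was sampled from pre-dose to 6 h and measured by solid-phase enzyme-labelled chemiluminescent immunometric assay (calibration 2–300 mU/l). Mean change is the average of post-dose values minus baseline up to 6 h, summarised per genotype group.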

[5] = Oral clearance in healthy white human with CYP2C8*1/*3 genotype at 2 mg, po; settings: in vivo
How it was run: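 Repaglinide was assayed by LC-MS/MS with diclofenac internal standard (LLOQ 0.098 µg/L). Noncompartmental analysis gave AUC by linear/log-linear trapezoidal rule extrapolated to infinity. Weight-adjusted oral clearance = dose/(AUC × body weight).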

[6] = system: Homo sapiens; assay: Maximal change in insulin concentration in healthy white human plasma with CYP2C8*1/*1 genotype at 2 mg, po up to 6 hrs; settings: in vivo
How it was run: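 Plasma insulin was sampled up to 6 h after a single oral 2 mg dose, with subjects fasting. It was measured by solid-phase enzyme-labelled chemiluminescent immunometric assay, calibration range 2–300 mU/l. Maximal change is the largest change from the baseline concentration within 6 h.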

[7] = system: Homo sapiens; assay: Mean change in insulin concentration in healthy white human plasma with SLCO1B1 521TC/CYP2C8*1/*3 combined genotype at 2 mg, po; settings: in vivo; how it was run: as §3
[8] = AUC (0 to infinity) in healthy white human with SLCO1B1 521TT/CYP2C8*1/*3 combined genotype at 2 mg, po; parameters: dose 2 mg, route oral, time infinity; settings: plasma; how it was run: as §2
[9] = AUC (0 to infinity) in healthy white human with SLCO1B1 521TT/CYP2C8*3/*3 combined genotype at 2 mg, po; parameters: dose 2 mg, time infinity, route oral; settings: plasma; how it was run: as §2
[10] = AUC (0 to infinity) in healthy white human with SLCO1B1 521CC/CYP2C8*3/*3 combined genotype at 2 mg, po; parameters: dose 2 mg, route oral, time infinity; settings: plasma; how it was run: as §2
[11] = Terminal half life in healthy white human with CYP2C8*3/*3 genotype at 2 mg, po; settings: in vivo, read-out: beta t1/2 (converted); how it was run: as §1
[12] = system: Homo sapiens; assay: Mean change in blood glucose concentration in healthy white human plasma SLCO1B1 521CC/CYP2C8*1/*3 combined genotype at 2 mg, po; settings: in vivo
How it was run: (§4)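 Venous blood glucose was read at each blood sampling time after a single oral 2 mg dose, with fasting up to 6 h. […] Maximal change is the largest change from baseline. Mean change is the average difference between values up to 6 h post-dose and baseline.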

[13] = system: Homo sapiens; assay: Mean change in blood glucose concentration in healthy white human plasma with CYP2C8*1/*1 genotype at 2 mg, po up to 6 hrs; settings: in vivo
How it was run: (§5)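 Single 2 mg oral dose in healthy Caucasian volunteers genotyped for CYP2C8*3, with SLCO1B1 521T>C also typed. […] Mean change is the average difference between values up to 6 h post-dose and baseline. Fasting lasted to 6 h. Mean with 95% CI or SD by genotype group.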

[14] = species on record: Homo sapiens; assay: Maximal change in blood glucose concentration in healthy human plasma with SLCO1B1 521CC genotype at 0.5 mg
[15] = Cmax in healthy white human with SLCO1B1 521TT/CYP2C8*1/*1 combined genotype at 2 mg, po; parameters: dose 2 mg, route oral; settings: in vivo; how it was run: as §2
[16] = system: Homo sapiens; assay: Maximal change in blood glucose concentration in healthy white human plasma at 2 mg, po up to 6 hrs; settings: in vivo; how it was run: as §4
[17] = system: Homo sapiens; assay: Mean change in blood glucose concentration in healthy white human plasma SLCO1B1 521CC/CYP2C8*3/*3 combined genotype at 2 mg, po; settings: in vivo; how it was run: as §4
[18] = AUC (0 to infinity) in healthy white human with SLCO1B1 521TC/CYP2C8*1/*1 combined genotype at 2 mg, po; parameters: dose 2 mg, route oral, time infinity; settings: plasma; how it was run: as §2
[19] = species on record: Homo sapiens; assay: Maximal change in blood glucose concentration in healthy human plasma with SLCO1B1 521TT genotype at 0.5 mg
[20] = Tmax in healthy white human with CYP2C8*3/*3 genotype at 2 mg, po; settings: in vivo
[21] = system: Homo sapiens; assay: Mean change in blood glucose concentration in healthy white human plasma SLCO1B1 521TT/CYP2C8*3/*3 combined genotype at 2 mg, po; settings: in vivo; how it was run: as §5
[22] = AUC (0 to infinity) in healthy white human with CYP2C8*1/*1 genotype at 2 mg, po; parameters: dose 2 mg, time infinity, route oral; settings: plasma; how it was run: as §2
[23] = Cmax in healthy white human with SLCO1B1 521TC/CYP2C8*1/*1 combined genotype at 2 mg, po; parameters: dose 2 mg, route oral; settings: in vivo; how it was run: as §2
[24] = Cmax in healthy white human with SLCO1B1 521TT/CYP2C8*3/*3 combined genotype at 2 mg, po; parameters: dose 2 mg, route oral; settings: in vivo; how it was run: as §2
[25] = AUC (0 to infinity) in healthy white human with SLCO1B1 521TC/CYP2C8*1/*3 combined genotype at 2 mg, po; parameters: dose 2 mg, time infinity, route oral; settings: plasma; how it was run: as §2
[26] = system: Homo sapiens; assay: Maximal change in blood glucose concentration in healthy white human plasma with CYP2C8*1/*3 genotype at 2 mg, po up to 6 hrs; settings: in vivo; how it was run: as §4
[27] = AUC (0 to infinity) in healthy white human at 2 mg, po; parameters: dose 2 mg, time infinity, route oral; settings: plasma; how it was run: as §2
[28] = system: Homo sapiens; assay: Mean change in insulin concentration in healthy white human plasma with CYP2C8*1/*3 genotype at 2 mg, po up to 6 hrs; settings: in vivo; how it was run: as §3
[29] = system: Homo sapiens; assay: Mean change in insulin concentration in healthy white human plasma with SLCO1B1 521TT/CYP2C8*1/*3 combined genotype at 2 mg, po; settings: in vivo; how it was run: as §3
[30] = system: Homo sapiens; assay: Mean change in blood glucose concentration in healthy white human plasma at 2 mg, po up to 6 hrs; settings: in vivo; how it was run: as §5
[31] = system: Homo sapiens; assay: Mean change in insulin concentration in healthy white human plasma with SLCO1B1 521CC/CYP2C8*3/*3 combined genotype at 2 mg, po; settings: in vivo; how it was run: as §3
[32] = system: Homo sapiens; assay: Maximal change in blood glucose concentration in healthy white human plasma with CYP2C8*1/*1 genotype at 2 mg, po up to 6 hrs; settings: in vivo; how it was run: as §4
[33] = system: Homo sapiens; assay: Mean change in insulin concentration in healthy white human plasma with SLCO1B1 521CC/CYP2C8*1/*3 combined genotype at 2 mg, po; settings: in vivo; how it was run: as §3

half-life [1]: 1.3 h | AUC(0-inf) [2]: 92.3 ng·h/mL | AUC(0-inf) [3]: 72.4 ng·h/mL | Activity [4]: 2.6 mU/L | CL/F [5]: 7.67 mL/min/kg | Activity [6]: 23.9 mU/L | Activity [7]: 5.6 mU/l | AUC(0-inf) [8]: 117 ng·h/mL | AUC(0-inf) [9]: 116 ng·h/mL | AUC(0-inf) [10]: 95.8 ng·h/mL | half-life [11]: 1.3 h | Activity [12]: -0.2 mM | Activity [13]: -0.42 mM | Activity [14]: 2.3 mM | Cmax [15]: 52.5 ng/mL | Activity [16]: -1.69 mM | Activity [17]: -0.8 mM | AUC(0-inf) [18]: 146 ng·h/mL | Activity [19]: 1.9 mM | Tmax [20]: 0.9 h | Activity [21]: -0.1 mM | AUC(0-inf) [22]: 106 ng·h/mL | Cmax [23]: 83.7 ng/mL | Cmax [24]: 36.6 ng/mL | AUC(0-inf) [25]: 77.2 ng·h/mL | Activity [26]: -1.83 mM | AUC(0-inf) [27]: 97.4 ng·h/mL | Activity [28]: 5.2 mU/L | Activity [29]: 5.6 mU/l | Activity [30]: -0.53 mM | Activity [31]: 6.1 mU/l | Activity [32]: -1.62 mM | Activity [33]: 0.6 mU/l
SMILES: CCOc1cc(CC(=O)N[C@@H](CC(C)C)c2ccccc2N2CCCCC2)ccc1C(=O)O [REPAGLINIDE]
